Here are results for nine compounds from ChEMBL document CHEMBL1123696, “1H NMR study of degradation mechanisms of oxacephem derivatives with various 3'-substituents in alkaline solution” (J Med Chem, 1987).

What all share (assay type): ADME
Data set [1] is described as follows: Pseudo first order rate constant of the beta-lactam ring cleavage determined from 1H NMR spectra. An outline of the steps: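 Oxacephem (about 1×10^-2 M initial) in 0.2 M deuteriated carbonate buffer, pD 10.4, μ = 0.5, held at 35 ± 0.5 °C. β-Lactam loss followed by 1H NMR with 64 acquisitions per spectrum. Pseudo-first-order constant from regression of residual oxacephem fraction against time in hours.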

The nature of data set [2]: Pseudo first order rate constant of the beta-lactam ring cleavage determined from UV spectra (pH 10, 35 degree C). An outline of the steps: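 Oxacephem at about 7.5×10^-5 M initial in 0.008 M carbonate buffer, μ = 0.1, 35.0 ± 0.2 °C. Loss of UV absorbance near 260 nm recorded continuously over time. Pseudo-first-order constant for β-lactam cleavage obtained by the Guggenheim method.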

The nature of data set [3]: Pseudo first order rate constant of the beta-lactam ring cleavage determined from 1H NMR spectra; value is corrected for parallel correction. An outline of the steps:
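Degradation in 0.2 M deuteriated carbonate buffer, pD 10.4, μ = 0.5, 35 °C, oxacephem about 1×10^-2 M. Time courses of parent and products were recorded by 1H NMR. Rate constants came from kinetic analysis of a parallel-reaction scheme fitted to the experimental curves, which separates the OH− contribution to β-lactam cleavage.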

As for `CO[C@@]1(NC(=O)Cc2ccccc2)C(=O)N2C(C(=O)[O-])=C(COC(N)=O)COC21.[Na+]` (some centres undefined), the k obs in data set [1] is 0.45 h⁻¹; in data set [2], 0.23 h⁻¹.

In the case of `CO[C@@]1(NC(=O)Cc2ccccc2)C(=O)N2C(C(=O)[O-])=C(CSc3nnnn3C)CO[C@@H]21.[Na+]`, the k obs in data set [1] was found to be 0.192 h⁻¹; in data set [2], 0.204 h⁻¹.

As to `CO[C@@]1(NC(=O)Cc2ccccc2)C(=O)N2C(C(=O)[O-])=C(CO)CO[C@@H]21.[Na+]`, the k obs in data set [1] worked out at 0.164 h⁻¹; in data set [2], 0.139 h⁻¹.

Regarding `COCC1=C(C(=O)[O-])N2C(=O)[C@](NC(=O)Cc3ccccc3)(OC)[C@H]2OC1.[Na+]`, the k obs in data set [1] worked out at 0.204 h⁻¹; in data set [2], 0.144 h⁻¹.

In the case of `CO[C@@]1([N-]C(=O)Cc2ccccc2)C(=O)N2C(C(=O)[O-])=C(C[n+]3ccccc3)CO[C@@H]21.[Na+]`, the results for the k obs in data set [1] and in data set [2] were 1.39 h⁻¹ and 1.26 h⁻¹, respectively.

With `CO[C@@]1(NC(=O)Cc2ccccc2)C(=O)N2C(C(=O)[O-])=C(CC#N)CO[C@@H]21.[Na+]`, the results for the k obs in data set [1] and in data set [2] were 0.289 h⁻¹ and 0.234 h⁻¹, respectively.

With `CO[C@@]1(NC(=O)Cc2ccccc2)C(=O)N2C(C(=O)[O-])=C(COC(C)=O)CO[C@@H]21.[Na+]`, the k obs in data set [1] came out at 0.255 h⁻¹; in data set [3], 0.308 h⁻¹; in data set [2] it was 0.285 h⁻¹.

As for `CO[C@@]1(NC(=O)Cc2ccccc2)C(=O)N2C(C(=O)[O-])=C(C)CO[C@@H]21.[Na+]`, the k obs in data set [1] turned out to be 0.0484 h⁻¹; in data set [2] it was 0.0346 h⁻¹.

`CO[C@@]1(NC(=O)Cc2ccccc2)C(=O)N2C(C(=O)[O-])=C(CSC)CO[C@@H]21.[Na+]`: the k obs in data set [1] worked out at 0.11 h⁻¹; in data set [2] it was 0.101 h⁻¹.
